Counter-ions that a name gives are not always drawn. Calls of active or inactive are those of the source. The calls are words filed in the database; no cut-off is given here.
Key:
[1] = system: PC-3; experiment: Cytotoxicity against human PC3 cells assessed as reduction in cell viability after 24 hrs by MTT assay; settings: PC-3, 24 h
[2] = system: HEp-2; experiment: Cytotoxicity against human Hep2 cells assessed as reduction in cell viability after 24 hrs by MTT assay; settings: HEp-2, 24 h
[3] = system: MCF7; experiment: Cytotoxicity against human MCF7 cells assessed as reduction in cell viability after 24 hrs by MTT assay; settings: MCF7, 24 h
[4] = system: HCT-8; experiment: Cytotoxicity against human HCT8 cells assessed as reduction in cell viability after 24 hrs by MTT assay; settings: HCT-8, 24 h
[5] = system: HeLa; experiment: Cytotoxicity against human HeLa cells assessed as reduction in cell viability after 24 hrs by MTT assay
[6] = system: HepG2; experiment: Cytotoxicity against human HepG2 cells assessed as reduction in cell viability after 24 hrs by MTT assay; settings: HepG2, 24 h
[7] = system: BGC-823; experiment: Cytotoxicity against human BGC823 cells assessed as reduction in cell viability after 24 hrs by MTT assay; settings: BGC-823, 24 h
[8] = system: HepG2; experiment: Induction of apoptosis in human HepG2 cells assessed as viable cells at 10 ug/ml after 24 hrs by annexin V-FITC/propidium iodide staining based flow cytometry (reference value: 89.59%); assay type: functional; settings: HepG2, 24 h, read-out: Activity
[9] = system: HepG2; experiment: Anticlonogenic activity against human HepG2 cells at 10 uM treated for 24 hrs measured after 6 days by crystal violet staining based assay; assay type: functional, cell-based
[10] = system: HepG2; experiment: Antiproliferative activity against human HepG2 cells up to 100 uM by CCK-8 assay; assay type: functional, cell-based; settings: TDE = time-dependent effect
Method in brief: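 HepG2 cells were seeded and left 24 h, then treated with a range of compound concentrations for 24 h. Viability was read by CCK-8 assay.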

[11] = system: HepG2; experiment: Induction of apoptosis in human HepG2 cells assessed as early apoptotic cells at 10 ug/ml after 24 hrs by annexin V-FITC/propidium iodide staining based flow cytometry (reference value: 6.56%); assay type: functional
[12] = system: HepG2; experiment: Induction of apoptosis in human HepG2 cells assessed as late apoptotic cells at 10 ug/ml after 24 hrs by annexin V-FITC/propidium iodide staining based flow cytometry (reference value: 3.50%); assay type: functional
[13] = system: HepG2; experiment: Induction of apoptosis in human HepG2 cells assessed as necrotic cells at 10 ug/ml after 24 hrs by annexin V-FITC/propidium iodide staining based flow cytometry (reference value: 0.36%); assay type: functional
[14] = system: HepG2; experiment: Induction of apoptosis in human HepG2 cells assessed as viable cells at 20 ug/ml after 24 hrs by annexin V-FITC/propidium iodide staining based flow cytometry (reference value: 89.59%); assay type: functional; settings: HepG2, 24 h, read-out: Activity
[15] = system: HepG2; experiment: Induction of apoptosis in human HepG2 cells assessed as early apoptotic cells at 20 ug/ml after 24 hrs by annexin V-FITC/propidium iodide staining based flow cytometry (reference value: 6.56%); assay type: functional
[16] = system: HepG2; experiment: Induction of apoptosis in human HepG2 cells assessed as late apoptotic cells at 20 ug/ml after 24 hrs by annexin V-FITC/propidium iodide staining based flow cytometry (reference value: 3.50%); assay type: functional
[17] = system: HepG2; experiment: Induction of apoptosis in human HepG2 cells assessed as necrotic cells at 20 ug/ml after 24 hrs by annexin V-FITC/propidium iodide staining based flow cytometry (reference value: 0.36%); assay type: functional
[18] = system: HepG2; experiment: Induction of apoptosis in human HepG2 cells after 24 hrs by annexin V-FITC/propidium iodide staining based flow cytometry; assay type: functional, cell-based
[19] = system: HepG2; experiment: Induction of apoptosis in human HepG2 cells assessed as increase in Bak protein expression at 10 to 20 ug/ml after 24 hrs by Western blot analysis; assay type: functional, cell-based
[20] = system: HepG2; experiment: Induction of DNA damage in human HepG2 cells assessed as increase in PARP level after 24 hrs by Western blot analysis; assay type: functional, cell-based
[21] = system: HepG2; experiment: Induction of DNA damage in human HepG2 cells assessed as increase in caspase-3 level after 24 hrs by Western blot analysis; assay type: functional, cell-based
[22] = system: HepG2; experiment: Cell cycle arrest in human HepG2 cells assessed as accumulation at G2/M phase after 24 hrs by propidium iodide staining based flow cytometry; assay type: functional
[23] = biological target: Cellular tumor antigen p53 (Homo sapiens) (UniProt P04637); experiment: Activation of p53 (unknown origin) transfected in human HepG2 cells at 4 uM after 24 hrs by dual-luciferase assay relative to control; assay type: cell-based
Cellular tumor antigen p53 (Homo sapiens), sequence (P04637 whole entry, looked up): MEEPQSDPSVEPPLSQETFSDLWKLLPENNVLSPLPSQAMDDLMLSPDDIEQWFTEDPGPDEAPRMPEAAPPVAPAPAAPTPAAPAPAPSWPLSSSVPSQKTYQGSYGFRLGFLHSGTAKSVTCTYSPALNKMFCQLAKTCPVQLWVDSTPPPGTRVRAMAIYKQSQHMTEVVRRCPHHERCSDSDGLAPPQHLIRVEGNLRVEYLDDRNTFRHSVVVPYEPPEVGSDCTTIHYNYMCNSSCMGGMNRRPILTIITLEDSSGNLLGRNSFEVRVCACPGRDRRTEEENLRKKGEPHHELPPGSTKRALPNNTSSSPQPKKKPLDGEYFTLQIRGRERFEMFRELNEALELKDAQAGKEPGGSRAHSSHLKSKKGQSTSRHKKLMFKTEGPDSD
Method in brief: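 HepG2 cells transfected with the pathway reporter for 24 h, then exposed to 4 μM compound for a further 24 h; reporter activity read by dual-luciferase assay.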

[24] = system: HepG2; experiment: Increase in p53 expression in human HepG2 cells at 10 to 20 ug/ml after 24 hrs by Western blot analysis; assay type: functional, cell-based
[25] = biological target: Cellular tumor antigen p53 (Homo sapiens) (UniProt P04637); experiment: Activation of p53 in human HepG2 cells assessed as increase in p21 expression at 10 to 20 ug/ml after 24 hrs by Western blot analysis; assay type: cell-based
[26] = system: HepG2; experiment: Downregulation of cyclin B1 expression in human HepG2 cells after 24 hrs by Western blot analysis; assay type: functional, cell-based
[27] = system: HepG2; experiment: Downregulation of CDK1 expression in human HepG2 cells after 24 hrs by Western blot analysis; assay type: functional, cell-based

SMILES | IC50 [1] [µM] | IC50 [2] [µM] | IC50 [3] [µM] | IC50 [4] [µM] | IC50 [5] [µM] | IC50 [6] [µM] | IC50 [7] [µM] | other results
CCCCn1cc(C(=O)NCCCN)c(=O)c2ccc(Cl)cc21 | 12 | 21.7 | 12.6 | 22.3 | 15 | 5.23 | 16.6 | –
CCn1cc(C(=O)NCCCN)c(=O)c2ccc(Cl)cc21 | 12.6 | 28.2 | 35.5 | 31.6 | 20 | 13.8 | 30.2 | –
NCCCNC(=O)c1cn(Cc2ccccc2)c2cc(Cl)ccc2c1=O | 9.12 | 8.31 | 5.02 | 14.5 | 4.54 | 5.42 | 6.71 | –
COc1cccc2c1C(=O)c1c(O)c3c(c(O)c1C2=O)C[C@@](O)(C(=O)CO)C[C@@H]3O[C@H]1C[C@H](N)[C@H](O)[C@H](C)O1 [DOXORUBICIN HYDROCHLORIDE] | < 1 | < 1 | < 1 | < 1 | < 1 | < 1 | < 1 | –
Oc1ccnc2cc(Cl)ccc12 | > 50 | > 50 | > 50 | > 50 | > 50 | > 50 | > 50 | –
Cl.NCCCNC(=O)c1cn(CCCc2ccccc2)c2cc(Cl)ccc2c1=O | 6.92 | 3.24 | 3.12 | 6.03 | 2.31 | < 1 | 3.2 | viability at 10 µg/mL [8]: 88.5%; Activity [9]: Active; Activity [10]: Tde; Activity [11]: 7.01%; Activity [12]: 3.71%; Activity [13]: 0.75%; viability at 20 µg/mL [14]: 66.3%; Activity [15]: 10.72%; Activity [16]: 18.44%; Activity [17]: 4.5%; Activity [18]: Dose-dependent effect; Activity [19]: Active; Activity [20]: Dose-dependent effect; Activity [21]: Dose-dependent effect; Activity [22]: Dose-dependent effect; fold change (FC) [23]: 1.5; Activity [24]: Active; Activity [25]: Active; Activity [26]: Dose-dependent effect; Activity [27]: Dose-dependent effect
C=CCn1cc(C(=O)NCCCN)c(=O)c2ccc(Cl)cc21 | 13.2 | 36.5 | 31.6 | 34.7 | 22.4 | 17 | 20 | –
